This is an account of results in ChEMBL document CHEMBL4715825, “Synthesis and biological evaluations of marine oxohexadecenoic acids: PPARα/γ dual agonism and anti-diabetic target gene effects” (Eur J Med Chem, 2018).

Activity calls are given as the source filed them. No cut-off for these calls is given here.

The target in experiment [1] is T1, Peroxisome proliferator-activated receptor gamma (Homo sapiens) (UniProt P37231).
T1 sequence (whole entry): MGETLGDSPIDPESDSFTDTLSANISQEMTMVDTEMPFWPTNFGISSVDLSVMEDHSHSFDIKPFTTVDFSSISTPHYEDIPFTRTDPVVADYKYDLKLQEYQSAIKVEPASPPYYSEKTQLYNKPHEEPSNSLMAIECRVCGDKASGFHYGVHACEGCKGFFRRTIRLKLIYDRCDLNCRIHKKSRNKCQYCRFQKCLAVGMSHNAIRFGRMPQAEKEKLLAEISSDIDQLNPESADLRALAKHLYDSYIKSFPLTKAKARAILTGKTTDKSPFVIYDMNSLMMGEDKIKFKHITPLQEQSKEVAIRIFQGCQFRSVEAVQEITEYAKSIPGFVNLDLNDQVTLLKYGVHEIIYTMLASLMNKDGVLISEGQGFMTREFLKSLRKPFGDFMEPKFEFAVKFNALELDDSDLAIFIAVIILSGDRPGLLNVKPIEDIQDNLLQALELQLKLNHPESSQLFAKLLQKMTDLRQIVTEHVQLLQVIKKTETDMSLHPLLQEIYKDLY
The experiment is described as follows: Agonist activity at human PPARgamma in 8 day differentiated human SGBS cells assessed as decrease in CXCL5 gene expression at 25 uM incubated for 24 hrs by SYBR-green based qPCR analysis. It counts as cell-based. As to conditions: filed as agonist.

Experiment [2] concerns the target T1, Peroxisome proliferator-activated receptor gamma (Homo sapiens). The experiment is described as follows: Agonist activity at human PPARgamma in 8 day differentiated human SGBS cells assessed as decrease in IL-1 beta gene expression at 25 uM incubated for 24 hrs by SYBR-green based qPCR analysis. The class given is cell-based. As to conditions: filed as agonist. For orientation: Quantitative PCR measures a nucleic acid by following its amplification.

The subject of a further experiment is SGBS. The experiment in a line: Induction of adipogenesis in 8 day differentiated human SGBS cells assessed as upregulation of steroid biosynthesis genes at 25 uM incubated for 8 days by Illumina sequencing method. The class given is functional, cell-based. In outline:
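SGBS cells were differentiated for 8 days: Quickdiff for days 0-4 with 2 µM rosiglitazone or 25 µM oxo-fatty acid:BSA, then 3FC. Total RNA was extracted (RIN 9.80-10.00) and strand-specific TruSeq libraries were sequenced on NextSeq 500 (2×75 bp paired-end). Reads were aligned to hg19 and quantified as RPKM. Data were expressed as log2 fold over day-0 cells (n = 2-4) and grouped into KEGG gene sets.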

For experiment [3], the target named is T2, Retinoic acid receptor RXR-alpha (Homo sapiens) (UniProt P19793).
T2 sequence (whole entry): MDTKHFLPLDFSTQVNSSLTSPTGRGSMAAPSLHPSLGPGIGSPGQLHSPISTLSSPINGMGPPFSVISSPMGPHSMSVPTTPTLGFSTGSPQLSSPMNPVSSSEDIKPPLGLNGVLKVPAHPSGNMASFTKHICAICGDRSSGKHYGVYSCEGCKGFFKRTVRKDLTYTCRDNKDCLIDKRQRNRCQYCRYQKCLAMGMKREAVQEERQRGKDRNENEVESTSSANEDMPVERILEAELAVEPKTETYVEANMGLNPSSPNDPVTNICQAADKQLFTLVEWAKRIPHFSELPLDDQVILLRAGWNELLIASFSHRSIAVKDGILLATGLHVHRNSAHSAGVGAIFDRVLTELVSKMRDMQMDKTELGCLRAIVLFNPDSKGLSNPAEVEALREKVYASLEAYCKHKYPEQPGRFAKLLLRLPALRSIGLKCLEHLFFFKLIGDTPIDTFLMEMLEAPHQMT
The experiment in a line: Agonist activity at recombinant human RXRalpha LBD (202 to 462 residues) expressed in African green monkey COS-1 cells at 25 to 50 uM incubated for 18 hrs by luciferase reporter gene assay. As to conditions: dose 25-50 µM. The class given is cell-based. Summed up:
(§1)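 Transient Gal4 one-hybrid assay in COS-1 cells (7×10^4 per well), transfected 24 h after seeding. Plasmids were Gal4-DBD fused to the human nuclear receptor LBD, a 5×UAS-SV40 luciferase reporter and pRL-CMV Renilla control. Ligand in DMSO (final 0.1%) was added 5 h post-transfection. Dual-luciferase activity was read after 18 h, expressed as RLU, from three biological replicates in quadruplicate.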
In general terms: Reporter assays use an easily measured gene product as a stand-in for the process of interest.

For experiment [4], the target named is T3, Peroxisome proliferator-activated receptor alpha (Homo sapiens) (UniProt Q07869).
T3 sequence (whole entry): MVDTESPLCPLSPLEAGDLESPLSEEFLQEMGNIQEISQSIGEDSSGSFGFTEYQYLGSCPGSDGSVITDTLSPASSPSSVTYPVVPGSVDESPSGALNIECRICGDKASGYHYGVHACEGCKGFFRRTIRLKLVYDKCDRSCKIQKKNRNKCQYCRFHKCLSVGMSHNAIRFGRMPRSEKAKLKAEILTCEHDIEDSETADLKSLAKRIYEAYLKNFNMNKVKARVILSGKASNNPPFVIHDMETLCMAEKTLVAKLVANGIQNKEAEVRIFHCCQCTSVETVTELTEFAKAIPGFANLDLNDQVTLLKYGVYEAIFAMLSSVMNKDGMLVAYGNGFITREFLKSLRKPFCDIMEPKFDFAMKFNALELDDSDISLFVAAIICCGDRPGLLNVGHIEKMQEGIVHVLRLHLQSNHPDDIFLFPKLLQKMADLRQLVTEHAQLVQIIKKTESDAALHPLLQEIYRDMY
The experiment is described as follows: Agonist activity at human PPARalpha in human HuH-7 cells assessed as increase in ANGPTL4 gene expression at 50 uM incubated for 24 hrs by SYBR-green based qPCR analysis. As to conditions: filed as agonist. It counts as cell-based. Summed up: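 Cells were seeded at 2×10^5 per well and treated 24 h later with compound in DMSO (final 0.1%). The next day, cells were washed and scraped into RLT buffer. RNA was isolated, and target gene mRNA was quantified by SYBR-green qPCR with specific primers.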

Experiment [5] concerns the target T4, Oxysterols receptor LXR-beta (Homo sapiens) (UniProt P55055).
T4 sequence (whole entry): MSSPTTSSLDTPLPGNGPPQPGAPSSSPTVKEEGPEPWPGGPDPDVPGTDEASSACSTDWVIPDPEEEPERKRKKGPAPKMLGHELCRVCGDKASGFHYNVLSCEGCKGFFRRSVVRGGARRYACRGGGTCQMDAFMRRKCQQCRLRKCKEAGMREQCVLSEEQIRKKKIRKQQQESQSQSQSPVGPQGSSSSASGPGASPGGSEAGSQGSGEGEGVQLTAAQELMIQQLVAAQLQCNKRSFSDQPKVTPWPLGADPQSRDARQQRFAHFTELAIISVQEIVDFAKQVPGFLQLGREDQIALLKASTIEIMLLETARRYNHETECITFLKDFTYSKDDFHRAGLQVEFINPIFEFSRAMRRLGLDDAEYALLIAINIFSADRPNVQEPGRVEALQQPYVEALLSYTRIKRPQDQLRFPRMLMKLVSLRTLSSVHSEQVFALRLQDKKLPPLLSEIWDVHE
The experiment is described as follows: Agonist activity at recombinant human LXRbeta LBD (155 to 461 residues) expressed in African green monkey COS-1 cells at 25 to 50 uM incubated for 18 hrs by luciferase reporter gene assay. As to conditions: dose 25-50 µM. It counts as cell-based. In outline:
as §1

In the case of `CCCCCCCC(=O)/C=C/CCCCCC(=O)O`, the result (in experiment [1]; in experiment [2]; in the experiment on SGBS; in experiment [4]) was Active. The outcome in experiment [3] and in experiment [5] was inactive.
Consider `CCCCC/C=C/C(=O)CCCCCCCC(=O)O`, for which the outcome (in experiment [1]; in experiment [2]; in the experiment on SGBS; in experiment [4]) was Active. Besides, the result in experiment [3] and in experiment [5] was inactive.
